Results: ChEMBL document CHEMBL1255470, “Effect of ceftaroline on normal human intestinal microflora” (Antimicrob Agents Chemother, 2010)
Converted amounts (≈) assume the structure as drawn. The source made the active and inactive calls. The calls are words filed in the database; no cut-off is given here.

Key:
Enterococcus = assay: Antibacterial activity against Enterococcus in healthy human intestine at […], iv administered every 12 hrs for 7 days measured on day 21; assay type: functional, organism-based
In short: (§1)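 Twelve healthy adults (6 male, 6 female, 20–41 y) received 600 mg by i.v. infusion over 60 min q12h, 13 doses over 7 days. Feces were collected on days −1, 2, 5, 7, 9, 14 and 21 (first specimen of the day) and frozen at −70°C. Samples were suspended in prereduced peptone yeast extract and 10-fold diluted onto nonselective and selective agars. Aerobic plates were incubated 24 h and anaerobic jars 48 h, both at 37°C. Counts were expressed as log CFU/g, with a detection limit of 10^2, and compared by Wilcoxon signed-rank test.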

Bifidobacterium = assay: Antibacterial activity against Bifidobacterium in healthy human intestine assessed as log reduction in bacterial count per gram of feces at […], iv administered every 12 hrs for 7 days measured on day 7; assay type: functional; in short: as §1
Homo sapiens [1] = assay: Toxicity against healthy human assessed as occurrence of urinary infection at […], iv administered every 12 hrs for 7 days measured on day 9; assay type: organism-based, Urine; design: route intravenous; conditions: in vivo
Clostridioides difficile [2] = assay: Antibacterial activity against Clostridium difficile by broth microdilution method; assay type: functional
Escherichia coli [3] = assay: Antibacterial activity against Escherichia coli ATCC 25922 at =< 4 mg/L after 48 hrs by CLSI method; assay type: functional, organism-based
Prevotella = assay: Antibacterial activity against Prevotella by broth microdilution method; assay type: functional
Enterococcus faecalis = assay: Antibacterial activity against Enterococcus faecalis ATCC 29212 at =< 4 mg/L after 48 hrs by CLSI method; assay type: functional, organism-based
Bacteroides sp. = assay: Antibacterial activity against Bacteroides sp. in healthy human intestine assessed as decrease in bacterial count at […], iv administered every 12 hrs for 7 days measured on day 21; assay type: functional, organism-based; in short: as §1
Homo sapiens [4] = assay: Toxicity against healthy human assessed as effect on hematological parameters at […], iv administered every 12 hrs for 7 days measured on day 9; assay type: organism-based; design: route intravenous; conditions: in vivo
Bacteroides fragilis [5] = assay: Antibacterial activity against Bacteroides fragilis by broth microdilution method; assay type: functional
Escherichia coli [6] = assay: Antibacterial activity against Escherichia coli in healthy human intestine assessed as log reduction in bacterial count per gram of feces at […], iv administered every 12 hrs for 7 days measured on day 7; assay type: functional; in short: as §1
Clostridium = assay: Antibacterial activity against Clostridium in healthy human intestine assessed as decrease in bacterial count at […], iv administered every 12 hrs for 7 days measured on day 7; assay type: functional, organism-based; in short: as §1
Homo sapiens [7] = assay: Toxicity against healthy human assessed as effect on ECG parameters at […], iv administered every 12 hrs for 7 days measured on day 9; assay type: organism-based; design: route intravenous; conditions: in vivo
Clostridium perfringens = assay: Antibacterial activity against Clostridium perfringens by broth microdilution method; assay type: functional
Bacteroides fragilis [8] = assay: Antibacterial activity against Bacteroides fragilis ATCC 25285 after 48 hrs by CLSI method; assay type: functional; conditions: NCTC 9343, 48 h
In short: (§2)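 Agar dilution MIC per CLSI anaerobe guidance, with 10^5 CFU per spot inoculum and 48 h incubation. The reference strain was run alongside new colonizing fecal isolates. MIC was taken as the lowest drug concentration giving complete growth inhibition. A provisional resistance breakpoint of 4 mg/liter was applied.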

Escherichia coli [9] = assay: Antibacterial activity against Escherichia coli in healthy human intestine assessed as log reduction in bacterial count per gram of feces at […], iv administered every 12 hrs for 7 days measured on day 9; assay type: functional; in short: as §1
Clostridium septicum = assay: Antibacterial activity against Clostridium septicum by broth microdilution method; assay type: functional
Enterobacteriaceae = assay: Antibacterial activity against Enterobacteriaceae in healthy human intestine assessed as decrease in bacterial count at […], iv administered every 12 hrs for 7 days measured on day 14; assay type: functional, organism-based; in short: as §1
Candida albicans = assay: Antifungal activity against Candida albicans in healthy human intestine at […], iv administered every 12 hrs for 7 days measured on day 21; assay type: functional, organism-based; in short: as §1
Peptostreptococcus sp. = assay: Antibacterial activity against Peptostreptococcus sp. by broth microdilution method; assay type: functional
Clostridioides difficile [10] = assay: Antibacterial activity against Clostridium difficile ATCC 700057 after 48 hrs by CLSI method; assay type: functional; conditions: ATCC 700057, 48 h; in short: as §2
Propionibacterium = assay: Antibacterial activity against Propionibacterium by broth microdilution method; assay type: functional
Escherichia coli [11] = assay: Antibacterial activity against Escherichia coli in healthy human intestine assessed as decrease in bacterial count at […], iv administered every 12 hrs for 7 days measured on day 14; assay type: functional, organism-based; in short: as §1
Staphylococcus aureus = assay: Antibacterial activity against Staphylococcus aureus ATCC 29213 at =< 4 mg/L after 48 hrs by CLSI method; assay type: functional, organism-based
Lactobacillus = assay: Antibacterial activity against Lactobacillus in healthy human intestine assessed as log reduction in bacterial count per gram of feces at […], iv administered every 12 hrs for 7 days measured on day 7; assay type: functional; in short: as §1

## CCO/N=C(\C(=O)N[C@@H]1C(=O)N2C(C(=O)[O-])=C(Sc3nc(-c4cc[n+](C)cc4)cs3)CS[C@H]12)c1nsc(NP(=O)(O)O)n1 [CEFTAROLINE FOSAMIL]
Enterococcus
  Activity: inactive
Bifidobacterium
  log10cfu: 2.1
Homo sapiens [1]
  Activity: Non-toxic
Clostridioides difficile [2]
  MIC90: 4 µg/mL (≈ 5.84 µM)
Escherichia coli [3]
  Activity: Active
Prevotella
  MIC90: > 32 µg/mL
Enterococcus faecalis
  Activity: Active
Bacteroides sp.
  inhibition: inactive
Homo sapiens [4]
  Activity: Non-toxic
Bacteroides fragilis [5]
  MIC90: > 32 µg/mL
Escherichia coli [6]
  log10cfu: 2
Clostridium
  inhibition: inactive
Homo sapiens [7]
  Activity: Non-toxic
Clostridium perfringens
  MIC90: 4 µg/mL (≈ 5.84 µM)
Bacteroides fragilis [8]
  MIC: ≥ 64 µg/mL
Escherichia coli [9]
  log10cfu: 1.5
Clostridium septicum
  MIC90: 4 µg/mL (≈ 5.84 µM)
Enterobacteriaceae
  inhibition: inactive
Candida albicans
  Activity: inactive
Peptostreptococcus sp.
  MIC90: 4 µg/mL (≈ 5.84 µM)
Clostridioides difficile [10]
  MIC: 4 µg/mL (≈ 5.84 µM)
Propionibacterium
  MIC90: 4 µg/mL (≈ 5.84 µM)
Escherichia coli [11]
  inhibition: Active
Staphylococcus aureus
  Activity: Active
Lactobacillus
  log10cfu: 1.7
